This passage reports IC50, GI50 and Activity results from ChEMBL document CHEMBL5032510, “Identification of Novel Fused Heteroaromatics-Based MALT1 Inhibitors by High-Throughput Screening to Treat B Cell Lymphoma” (J Med Chem, 2021).

The source made the active and inactive calls. The rule behind the calls is not given here.

Experiment [1] addresses T1, Mucosa-associated lymphoid tissue lymphoma translocation protein 1 (Homo sapiens, UniProt Q9UDY8).
T1 sequence (Q9UDY8 whole entry): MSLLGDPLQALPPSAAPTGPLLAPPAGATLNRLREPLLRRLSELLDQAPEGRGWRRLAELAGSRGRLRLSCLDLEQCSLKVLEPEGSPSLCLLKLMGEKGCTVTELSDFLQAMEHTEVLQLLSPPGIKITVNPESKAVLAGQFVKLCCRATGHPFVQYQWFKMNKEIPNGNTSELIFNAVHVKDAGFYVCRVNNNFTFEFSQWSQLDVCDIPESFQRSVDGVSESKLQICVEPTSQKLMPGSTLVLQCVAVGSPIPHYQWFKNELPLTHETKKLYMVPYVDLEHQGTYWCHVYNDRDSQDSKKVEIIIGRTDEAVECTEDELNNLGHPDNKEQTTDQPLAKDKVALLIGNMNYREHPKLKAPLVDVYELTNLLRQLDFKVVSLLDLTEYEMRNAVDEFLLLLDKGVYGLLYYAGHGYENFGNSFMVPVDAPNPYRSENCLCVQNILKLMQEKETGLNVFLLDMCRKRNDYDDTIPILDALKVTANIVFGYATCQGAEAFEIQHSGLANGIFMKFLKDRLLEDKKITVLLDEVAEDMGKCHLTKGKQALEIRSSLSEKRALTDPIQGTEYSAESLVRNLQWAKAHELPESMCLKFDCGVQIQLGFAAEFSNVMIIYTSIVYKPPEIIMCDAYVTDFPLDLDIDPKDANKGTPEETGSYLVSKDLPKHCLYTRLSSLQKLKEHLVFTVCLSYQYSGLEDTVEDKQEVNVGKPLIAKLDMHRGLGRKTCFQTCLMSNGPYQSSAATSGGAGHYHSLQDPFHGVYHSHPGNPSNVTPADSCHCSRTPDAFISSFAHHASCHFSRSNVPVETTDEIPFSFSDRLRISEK
Briefly: Inhibition of full length recombinant wild type MALT1 (unknown origin) using Ac-LVSR-AMC as substrate by HTS assay.

Experiment [2] has as its target T1, Mucosa-associated lymphoid tissue lymphoma translocation protein 1. Briefly: Inhibition of MALT1 (340 to 789 residues) (unknown origin) using Ac-LRSR-AMC as substrate by fluorescence based analysis. The essentials: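 N-terminal His-tagged LZ-MALT1 expressed in E. coli, purified by Ni-NTA then gel filtration. Fluorescence read at 360/465 nm. IC₅₀ came from concentration–response curves; mean of three independent experiments.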

The target is the same in experiment [3]. Briefly: Inhibition of N-terminal his-tagged GCN4 leucine zipper fused human MALT1 […] expressed in Escherichia coli using Ac-LVSR-AMC as substrate by HTS assay.
Another experiment relates to OCI-Ly1. The experiment is described as follows: Antiproliferative activity against human OCI-Ly1 cells assessed as inhibition of cell growth incubated for 72 hrs by Celltiter-Glo luminescent assay. It counts as functional. The essentials: (§1)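 Exponentially growing cells were seeded at 1 × 10⁴ per 100 μL. HBL-1 and TMD8 were kept in RPMI with 10% FBS, 2 mM glutamine and 10 mM HEPES; OCI-LY1 in Iscove's medium with 20% FBS; all at 37 °C and 5% CO2. Cells were exposed to DMSO or 2-fold serial dilutions from 100 μM for 72 h, in triplicate on one plate. CellTiter-Glo luminescence was read after 1 h. Growth inhibition was calculated against control, accounting for initial cell number, and GI50 was fitted.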
For orientation: In ATP-based viability assays light output follows the ATP content of the culture.

Another experiment relates to TMD8. Briefly: Antiproliferative activity against human TMD8 cells assessed as inhibition of cell growth incubated for 72 hrs by Celltiter-Glo luminescent assay. It counts as functional. The procedure, abridged:
as §1

Experiment [4] in a line: Antiproliferative activity against human HBL1 cells assessed as inhibition of cell growth incubated for 72 hrs by Celltiter-Glo luminescent assay. In kind it is functional. The procedure, abridged: as §1
Experiment [5] concerns the target T1, Mucosa-associated lymphoid tissue lymphoma translocation protein 1. Briefly: Inhibition of MALT1 (329-824 residues) (unknown origin) using PT14 as substrate incubated for 60 mins by fluorescence based assay.

The term IC50 denotes the concentration that gives 50% inhibition. The GI50 is the concentration at which growth is held to half of that of the control.

As to `COCCOc1nc(-c2ccc(Cl)c(Cl)c2)n(-c2ccc(NC(=O)CCl)cc2)n1`, the IC50 in experiment [1] was found to be 5.84 µM.
On to `CC(C)[C@H](NC(=O)c1ccc(Br)cc1)C(=O)N1CCC[C@H]1C(=O)N[C@@H](CCCNC(=N)N)C(=O)CF`, for which, in experiment [2], half-maximal inhibition (IC50) required 0.01 µM.
For the molecule `COc1ccc(OC)c(NC(=O)c2sc(=S)n(-c3cccc(Br)c3)c2NC(=O)CCl)c1`, 4.6 µM corresponded to half-maximal inhibition in experiment [3] (IC50). Moreover, the GI50 in the experiment with OCI-Ly1 was 12.7 µM; in the experiment on TMD8, 1.2 µM; in experiment [4], 1.8 µM.
On the same counts, the results for `COc1cccc(CNC(=O)c2sc(=S)n3c2[nH]c(=O)c2cc(Br)ccc23)c1` are 12.8 µM, 16.1 µM, 16.1 µM and 16.1 µM.
Molecule `O=C(NCc1cccs1)c1sc(=S)n2c1[nH]c(=O)c1cc(Br)ccc12` came in with a half-inhibitory concentration (IC50) in experiment [3] of 4.1 µM. For the same molecule, the outcome in the experiment on OCI-Ly1 was inactive. Further, the values for the GI50 (in the experiment with TMD8; in experiment [4]) were 22 µM and 13 µM, respectively.
For the molecule `O=C(NCc1ccccc1Cl)c1sc(=S)n2c1[nH]c(=O)c1cc(Cl)ccc12`, in experiment [3], inhibition was half-maximal at 5.3 µM (IC50). For the same molecule, the outcome in the experiment with OCI-Ly1 was inactive. Besides, the GI50 amounted to 33 µM in the experiment with TMD8 and 25 µM in experiment [4].
For `Cc1ccc(Cl)cc1NC(=O)c1sc(=S)n2c1[nH]c(=O)c1cc3c(cc12)OCO3`, half-maximal inhibition in experiment [3] (IC50) required 3.6 µM. For the same molecule, the figures for the GI50 (with OCI-Ly1; with TMD8; in experiment [4]) were 48 µM, 12 µM and 32 µM, respectively.
Regarding `CO[C@@H](C)c1c(NC(=O)Nc2cnc(C(=O)N3CCCC3)c(Cl)c2)cnc2cc(Cl)nn12`, the IC50 in experiment [5] was found to be 0.005 µM.
In experiment [3], `COc1ccc(OC)c(NC(=O)c2sc(=S)n3c2[nH]c(=O)c2ccc(Cl)cc23)c1` registered an IC50 of 5.2 µM. Besides, the GI50 in the experiment with OCI-Ly1 turned out to be 20.7 µM; in the experiment with TMD8, 8.4 µM; in experiment [4] it was 8.2 µM.
On the same counts, the results for `COC(=O)c1ccc2c(=O)[nH]c3c(C(=O)Nc4ccc(Cl)cc4)sc(=S)n3c2c1` are 5.1 µM, 18.6 µM, 4.4 µM and 14.8 µM.
Molecule `COC(=O)c1ccc2c(=O)[nH]c3c(C(=O)Nc4cc(OC)ccc4OC)sc(=S)n3c2c1` came in with an IC50 in experiment [3] of 5.3 µM. For the same molecule, the values for the GI50 (in the experiment on OCI-Ly1; with TMD8; in experiment [4]) were 13.4 µM, 7 µM and 6.7 µM, respectively.
On the same counts, the results for `COC(=O)c1ccc2c(=O)[nH]c3c(C(=O)Nc4ccccc4C)sc(=S)n3c2c1` are 14.5 µM, 15 µM, 15 µM and 13.1 µM.
On the same counts, the results for `O=C(NCc1ccccc1Cl)c1sc(=S)n2c1[nH]c(=O)c1cc(Br)ccc12` are 2.3 µM, 30 µM, 15 µM and 19 µM.
Taken in the same sequence, the figures for `O=C(NCc1ccco1)c1sc(=S)n2c1[nH]c(=O)c1cc(Br)ccc12` were 5.2 µM, 36.8 µM, 16.2 µM and 13.2 µM.
In experiment [3], `COC(=O)c1ccc2c(=O)[nH]c3c(C(=O)Nc4ccc(F)cc4F)sc(=S)n3c2c1` came in with an IC50 of 12.2 µM. Also, the values for the concentration for 50% growth inhibition (GI50) (with OCI-Ly1; in the experiment on TMD8; in experiment [4]) were 21.6 µM, 28.2 µM and 14.2 µM, respectively.
With `Cc1ccc(NC(=O)c2sc(=S)n3c2[nH]c(=O)c2cc(C)ccc23)c(C)c1`, in experiment [3], half-maximal inhibition (IC50) required 7.16 µM. Also, the result in the experiment with OCI-Ly1 was inactive. Also, the figures for the GI50 (with TMD8; in experiment [4]) were 15.6 µM and 20.4 µM, respectively.
`COc1ccc(OC)c(NC(=O)c2sc(=S)n(-c3cccc(C#N)c3)c2NC(=O)CCl)c1`: the IC50 in experiment [3] was found to be 5.5 µM. Moreover, the 50% growth inhibitory concentration (GI50) in the experiment with OCI-Ly1 was found to be 11.8 µM; in the experiment with TMD8 it was 1.6 µM; in experiment [4], 1.7 µM.
Taken in the same sequence, the figures for `COc1ccc(OC)c(NC(=O)c2sc(=S)n(-c3cccc(F)c3)c2NC(=O)CCl)c1` were 3.8 µM, 12.1 µM, 1.5 µM and 1.6 µM.
In turn, `COc1ccc(OC)c(NC(=O)c2sc(=S)n(-c3ccc(Cl)cc3)c2NC(=O)CCl)c1` showed an IC50 in experiment [3] of 7 µM. Moreover, the results for the GI50 (in the experiment with OCI-Ly1; in the experiment with TMD8; in experiment [4]) were 13 µM, 1 µM and 1.5 µM, respectively.
Taken in the same sequence, the figures for `O=C(Nc1cccc(F)c1)c1sc(=S)n2c1[nH]c(=O)c1ccc(Cl)cc12` were 5.53 µM, 12.4 µM, 16.8 µM and 16.8 µM.
For the molecule `O=C(Nc1cccc(F)c1)c1sc(=S)n2c1[nH]c(=O)c1cc(Br)ccc12`, half-maximal inhibition in experiment [3] (IC50) was put at 16.1 µM. Also, the GI50 (with OCI-Ly1; in the experiment on TMD8; in experiment [4]) was 17.1 µM each time.
As to `COc1ccccc1NC(=O)c1sc(=S)n2c1[nH]c(=O)c1cc(Cl)ccc12`, the midpoint of inhibition in experiment [3], the IC50, lay at 6.1 µM. Besides, the concentration for 50% growth inhibition (GI50) with OCI-Ly1 came to 23 µM; in the experiment with TMD8 it was 17 µM; in experiment [4], 17 µM.
